Measured values gathered from unrelated publications.
Protocols differ between the studies behind these lines.
Target: Ephrin type-A receptor 1 (EPHA1, Homo sapiens, UniProt P21709)
One construct used (P21709 26-976): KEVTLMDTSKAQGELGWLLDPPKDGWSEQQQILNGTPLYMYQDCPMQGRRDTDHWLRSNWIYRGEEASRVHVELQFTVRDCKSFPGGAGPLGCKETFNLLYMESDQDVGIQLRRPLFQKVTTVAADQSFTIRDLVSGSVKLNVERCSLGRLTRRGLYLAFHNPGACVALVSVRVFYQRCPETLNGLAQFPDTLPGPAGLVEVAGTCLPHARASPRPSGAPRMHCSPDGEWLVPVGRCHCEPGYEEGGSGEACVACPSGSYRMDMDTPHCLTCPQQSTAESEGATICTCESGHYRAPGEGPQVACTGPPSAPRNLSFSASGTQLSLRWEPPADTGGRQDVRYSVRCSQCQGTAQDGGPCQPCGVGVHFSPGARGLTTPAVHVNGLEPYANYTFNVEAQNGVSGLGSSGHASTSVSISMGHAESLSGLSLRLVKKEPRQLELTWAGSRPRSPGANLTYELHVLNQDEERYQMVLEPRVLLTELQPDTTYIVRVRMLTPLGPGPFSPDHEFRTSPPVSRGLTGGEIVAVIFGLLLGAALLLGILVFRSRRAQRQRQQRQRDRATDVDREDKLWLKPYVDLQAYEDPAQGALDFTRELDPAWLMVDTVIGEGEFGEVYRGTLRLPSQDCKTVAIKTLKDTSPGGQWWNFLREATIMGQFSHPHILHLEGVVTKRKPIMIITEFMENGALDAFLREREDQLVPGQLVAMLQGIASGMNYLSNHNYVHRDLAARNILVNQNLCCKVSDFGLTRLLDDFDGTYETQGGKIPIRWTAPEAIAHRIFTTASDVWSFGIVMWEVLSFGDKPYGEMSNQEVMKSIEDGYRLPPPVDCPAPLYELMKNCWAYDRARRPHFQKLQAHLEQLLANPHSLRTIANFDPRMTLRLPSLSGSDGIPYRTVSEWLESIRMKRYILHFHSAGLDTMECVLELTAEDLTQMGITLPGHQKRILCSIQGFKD

SMILES | read-out | technique | tested at | remaining binding
CN(c1nccc(-c2cnn3ncccc23)n1)C1CC1 | binding |  | 1 µM | 99%
O=C(c1ccc(Nc2ncc(Cl)c(-c3ccc(Cl)s3)n2)cc1)N1CCC(N2CCCC2)CC1 | binding | competition with immobilised ligand | 1 µM | 32%
CC(=O)N1CCC(c2ccc(C(=O)NC3=NCCN3)cc2C(F)(F)F)CC1 | cell-free assay | competition with immobilised ligand | 1 µM | 88%
c1cnn2ncc(-c3ccnc(N4CCC45COC5)n3)c2c1 | binding |  | 1 µM | 89%
Cc1nccc(COC(=O)N2C[C@@H]3[C@@H](CNC(=O)c4ccc5[nH]nnc5c4)[C@@H]3C2)n1 | cell-free assay | competition with immobilised ligand | 1 µM | 100%
Cc1cnc(Nc2ccc(C(=O)N3CCC(N4CCCC4)CC3)cc2)nc1-c1cc2ccccc2s1 | binding | competition with immobilised ligand | 1 µM | 3.9%
CC(=O)C1=C(C)N(c2cccc(C(F)(F)F)c2)C(=O)N[C@@H]1c1ccc(C#N)nc1 | cell-free assay | competition with immobilised ligand | 1 µM | 100%
CN(C)c1nccc(-c2cnn3ncccc23)n1 | binding |  | 1 µM | 46%
COc1cnc(Nc2cccc(S(N)(=O)=O)c2)nc1N1CCN(c2ccccc2)C(=O)C1 | binding | competition with immobilised ligand | 1 µM | 90%
C=CC(=O)N1CCC(C(=O)NCC(=O)N2CCN(c3nc(-c4cnc(N)nc4C(F)F)nc(N4CCOCC4)n3)CC2)CC1 | binding | competition with immobilised ligand | 1 µM | 100%
C[C@@H](c1ccc(-n2cnc3c(N)ncnc32)cc1)N1CCc2nn(C)c(Cc3ccccc3)c2C1=O | binding | competition with immobilised ligand | 0.1 µM | 87%
CNCc1ccccc1-c1csc([C@@H](C)Nc2nc(C)nc3cc(OC)c(OC)cc23)c1 | cell-free assay | competition with immobilised ligand | 1 µM | 79%
O=C(NCCCN1CCOCC1)c1ccc(Nc2ncc(Cl)c(-c3ccc(Cl)s3)n2)cc1 | binding | competition with immobilised ligand | 1 µM | 46%
N[C@H]1CCN(c2nccc(-c3cnn4ncccc34)n2)C1 | binding |  | 1 µM | 100%
CNC(=O)Nc1ccc2c(c1)CC[C@@]21OC(=O)N(CC(=O)N(Cc2ccc(F)cc2)[C@@H](C)C(F)(F)F)C1=O | cell-free assay | competition with immobilised ligand | 1 µM | 88%
C[C@H]1CCN(c2nccc(-c3cnn4ncccc34)n2)C1 | binding |  | 1 µM | 84%
CC(=O)N1CCC(c2ccc(C(=O)NC(=N)N)cc2C(F)(F)F)CC1 | cell-free assay | competition with immobilised ligand | 1 µM | 100%
O=C(NCC1CCOCC1)c1n[nH]cc1NC(=O)c1c(F)cccc1F | binding | competition with immobilised ligand | 1 µM | 100%
CN(C)c1ncc(F)c(-c2cnn3ncccc23)n1 | binding |  | 1 µM | 98%
COc1cnc(Nc2cccc(S(N)(=O)=O)c2)nc1N1CCN(c2ccccc2)CC1 | binding | competition with immobilised ligand | 1 µM | 100%
COc1ncc2cc3ccccc3nc2c1C#N | cell-free assay | competition with immobilised ligand | 5 µM | 95%
